From ChEMBL document CHEMBL1126083, “Novel functional M1 selective muscarinic agonists. Synthesis and structure-activity relationships of 3-(1,2,5-thiadiazolyl)-1,2,5,6-tetrahydro-1-methylpyridines ” (J Med Chem, 1992)

Columns and labels:
Cavia porcellus [1] = species on record: Cavia porcellus; assay: In vitro inhibition of maximum force of contraction in guinea pig atria.; type: functional
Cavia porcellus [2] = species on record: Cavia porcellus; assay: In vitro inhibition of force of contraction in guinea pig atria.; type: functional
Oryctolagus cuniculus [3] = species on record: Oryctolagus cuniculus; assay: In vitro inhibition of maximum twitch height in electrically stimulated rabbit vas deferens.; type: functional
Procedure, shortened: (§1)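 Vasa deferentia taken from rabbits under pentobarbital (60 mg/kg i.v.), held at 0.75 g tension and equilibrated ≥30 min. Field-stimulated at 0.5 ms, 40 V, 0.05 Hz. Cumulative concentration–effect curves run on prostatic and epididymal tissues, 3–5 preparations per concentration.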

[4] = target: T1, Muscarinic acetylcholine receptor M1 (Rattus norvegicus, UniProt P08482); assay: In vitro binding affinity against muscarinic acetylcholine receptor M1 from rat hippocampus, using [3H]pirenzepine (Pz) as radioligand; type: tissue-based
T1 sequence (P08482 whole entry): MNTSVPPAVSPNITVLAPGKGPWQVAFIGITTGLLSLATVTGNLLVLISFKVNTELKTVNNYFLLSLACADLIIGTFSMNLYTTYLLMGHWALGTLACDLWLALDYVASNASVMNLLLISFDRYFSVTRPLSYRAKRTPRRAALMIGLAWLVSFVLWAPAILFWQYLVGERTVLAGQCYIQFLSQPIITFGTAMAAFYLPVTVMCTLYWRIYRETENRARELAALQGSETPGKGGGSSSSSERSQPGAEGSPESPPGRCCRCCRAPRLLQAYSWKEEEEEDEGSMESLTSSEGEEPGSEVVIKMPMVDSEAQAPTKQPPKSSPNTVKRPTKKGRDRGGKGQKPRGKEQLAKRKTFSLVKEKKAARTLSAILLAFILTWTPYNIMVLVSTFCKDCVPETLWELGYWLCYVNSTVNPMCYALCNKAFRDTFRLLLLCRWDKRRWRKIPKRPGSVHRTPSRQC

Oryctolagus cuniculus [5] = species on record: Oryctolagus cuniculus; assay: In vitro inhibition of twitch height in electrically stimulated rabbit vas deferens; type: functional; procedure, shortened: as §1
[6] = target: T1, Muscarinic acetylcholine receptor M1; assay: In vitro binding affinity against muscarinic acetylcholine receptor M1 from rat cerebral cortex, using [3H]oxotremorine-M (Oxo-M) as radioligand
[7] = target: T1, Muscarinic acetylcholine receptor M1; assay: In vitro binding affinity against Muscarinic acetylcholine receptor M1 from rat hippocampus, using [3H]pirenzepine (Pz) as radioligand.; type: tissue-based
[8] = target: T1, Muscarinic acetylcholine receptor M1; assay: In vitro binding affinity against Muscarinic acetylcholine receptor M1 from rat hippocampus, using [3H]oxotremorine-M (Oxo-M) as radioligand.; type: tissue-based; conditions: in the assay text read “cerebral cortex” for “hippocampus”
Procedure, shortened: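 Rat cortex (fresh, male Wistar) homogenized in 20 mM Hepes pH 7.4, spun 15 min at 4000g, and washed three times. Homogenate incubated with [3H]Oxo-M (1.0 nM final) for 30 min at 25 °C. […] Filtered and counted by scintillation. IC50 from at least four concentrations in triplicate, fitted by the Hill equation.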

Row | Structure (SMILES) | Inhibition (Cavia porcellus [1]) [%] | IC30 (Cavia porcellus [2]) [nM] | Inhibition (Oryctolagus cuniculus [3]) [%] | IC50 [4] [nM] | IC50 (Oryctolagus cuniculus [5]) [nM] | IC50 [6] [nM] | IC50 [7] [nM] | IC50 [8] [nM]
1 | CCCCC(C)Oc1nsnc1C1=CCCN(C)C1.O=C(O)/C=C/C(=O)O (centres undefined) | 15 | > 25000 | 79 | 6.9 | 7 | 7 |  | 
2 | CCCCSc1nsnc1C1=CCCN(C)C1.O=C(O)C(=O)O | 45 | 100 | 83 | 1.3 | 0.003 | 1.7 |  | 
3 | CN1CCC=C(c2nsnc2Cl)C1 | 67 | 29400 |  |  |  |  |  | 
4 | CCCCCCCc1nsnc1C1=CCCN(C)C1.O=C(O)C(=O)O | 78 | 5400 |  |  |  |  |  | 
5 | CCCCCCNc1nsnc1C1=CCCN(C)C1 | 84 | 13000 | 65 | 105 | 3000 | 60 |  | 
6 | CCCCCSc1nsnc1C1=CCCN(C)C1.O=C(O)C(=O)O | 33 | 5400 |  |  |  |  |  | 
7 | CSc1nsnc1C1=CCCN(C)C1.O=C(O)C(=O)O | 100 | 300 | 70 | 43 | 3 | 2.3 |  | 
8 | CCC(C)CCOc1nsnc1C1=CCCN(C)C1.O=C(O)/C=C/C(=O)O (centres undefined) | 0 | > 75000 | 65 | 8.4 | 47 | 10 |  | 
9 | CCCSc1nsnc1C1=CCCN(C)C1.O=C(O)C(=O)O | 100 | 50 | 42 | 4 |  | 0.9 |  | 
10 | CCCOc1nsnc1C1=CCCN(C)C1.O=C(O)C(=O)O | 100 | 90 | 25 | 18 |  | 1.6 |  | 
11 | CCCCCCSc1nsnc1C1=CCCN(C)C1.O=C(O)C(=O)O | 56 | 9700 | 92 |  | 0.001 |  | 5 | 6.5
12 | CCCCOc1nsnc1C1=CCCN(C)C1.O=C(O)C(=O)O | 71 | 200 |  |  |  |  |  | 
13 | CCOc1nsnc1C1=CCCN(C)C1.O=C(O)C(=O)O | 0 | > 75000 | 43 | 48 |  | 5.7 |  | 
14 | CCCCCCCCOc1nsnc1C1=CCCN(C)C1.O=C(O)C(=O)O | 0 | > 75000 | 0 | 40 |  | 30 |  | 
15 | CCCC(C)COc1nsnc1C1=CCCN(C)C1.O=C(O)/C=C/C(=O)O (centres undefined) | 0 | > 75000 | 32 | 9 |  | 13 |  | 
16 | COc1nsnc1C1=CCCN(C)C1.O=C(O)C(=O)O | 50 | 1100 | 47 | 148 | 364 | 22 |  | 
17 | CCCCCCOc1nsnc1C1=CCCN(C)C1.O=C(O)C(=O)O | 20 | > 27000 |  |  |  |  |  | 

Row | Structure (SMILES) | Inhibition (Cavia porcellus [1]) [%] | IC30 (Cavia porcellus [2]) [nM] | Inhibition (Oryctolagus cuniculus [3]) [%] | IC50 [4] [nM] | IC50 (Oryctolagus cuniculus [5]) [nM] | IC50 [6] [nM] | IC50 [7] [nM] | IC50 [8] [nM]
18 | CCCCCCCSc1nsnc1C1=CCCN(C)C1.O=C(O)C(=O)O | 40 | 7500 | 63 | 12 | 108 | 3 |  | 
19 | CCCCCCCCc1nsnc1C1=CCCN(C)C1.O=C(O)C(=O)O | 14 | > 75000 | 26 |  |  |  | 56 | 428
20 | CCCc1nsnc1C1=CCCN(C)C1.O=C(O)C(=O)O | 7 | > 75000 | 13 |  |  |  | 84 | 80
21 | CCCCCCCCSc1nsnc1C1=CCCN(C)C1.O=C(O)C(=O)O | 5 | > 72000 | 42 |  |  |  | 49 | 140
22 | CCCCCc1nsnc1C1=CCCN(C)C1.O=C(O)C(=O)O | 12 |  | 40 |  |  |  | 170 | 146
23 | C[N+](C)(C)CC#CCOC(=O)Nc1cccc(Cl)c1.[Cl-] | 0 | > 100000 | 91 | 955 | 659 | 355 |  | 
24 | CN1CCC=C(c2cnsn2)C1 | 100 | 10 | 59 | 145 | 26 | 2 |  | 
25 | CCSc1nsnc1C1=CCCN(C)C1.O=C(O)C(=O)O | 100 | 70 | 71 | 18 | 22 | 1.9 |  | 
26 | CCCCCCOc1nonc1C1=CCCN(C)C1 | 0 | > 70000 | 47 | 277 | 10000 | 84 |  | 
27 | CCCCCOc1nsnc1C1=CCCN(C)C1.O=C(O)C(=O)O | 43 | 2800 |  |  |  |  |  | 
28 | CCCCCCS(=O)(=O)c1nsnc1C1=CCCN(C)C1 | 76 | 5500 | 73 | 62 | 43 | 29 |  | 
29 | CCCCOc1nonc1C1=CCCN(C)C1 | 0 | > 70000 | 12 | 345 |  | 24 |  | 
30 | CC(C)CCCOc1nsnc1C1=CCCN(C)C1.O=C(O)/C=C\C(=O)O | 73 | 7300 | 86 | 9.7 | 0.006 | 8 |  | 
31 | CCCCCCCOc1nsnc1C1=CCCN(C)C1.O=C(O)C(=O)O | 100 | 3900 |  |  |  |  |  | 
32 | CCCCCC[S+]([O-])c1nsnc1C1=CCCN(C)C1 (centres undefined) | 45 | 25000 | 80 | 860 | 48 | 109 |  | 
33 | COC(=O)C1=CCCN(C)C1 [ARECOLINE] | 100 | 600 |  |  |  |  |  | 
34 | C[N+](C)(C)CCOC(N)=O.[Cl-] [CARBACHOL] | 100 | 500 | 77 |  | 460 |  |  | 
